Source: ChEMBL document CHEMBL3272173, “Synthesis and biological activity of peptide antagonists of luliberin (luteinizing hormone-releasing hormone)” (J Med Chem, 1979)
“And” between values parts separate entries of the source, which are not always exact repeats. Identical values can stand only once. Numbered stars: 1 amine (or outer) side, 2 acyl side, 3 side chain; on linkers, the order of the positions; unused ones are H or OH. Peptide text beside a SMILES is read from it. * marks the point of attachment. NHcHex = C1CCC(N*)CC1; CO = O=C([*:1])[*:2]

Tests used:
[1] = molecular target: T1, Gonadotropin-releasing hormone receptor (Rattus norvegicus) (UniProt P30969); assay: In vitro antagonist activity at GNRHR in CD rat anterior pituitary gland assessed as inhibition of LH-RH-stimulated LH release at compound to LH-RH molar ratio of 1000 after 4 hrs by radioimmunoassay; details: concentration not given here
T1 sequence (whole entry): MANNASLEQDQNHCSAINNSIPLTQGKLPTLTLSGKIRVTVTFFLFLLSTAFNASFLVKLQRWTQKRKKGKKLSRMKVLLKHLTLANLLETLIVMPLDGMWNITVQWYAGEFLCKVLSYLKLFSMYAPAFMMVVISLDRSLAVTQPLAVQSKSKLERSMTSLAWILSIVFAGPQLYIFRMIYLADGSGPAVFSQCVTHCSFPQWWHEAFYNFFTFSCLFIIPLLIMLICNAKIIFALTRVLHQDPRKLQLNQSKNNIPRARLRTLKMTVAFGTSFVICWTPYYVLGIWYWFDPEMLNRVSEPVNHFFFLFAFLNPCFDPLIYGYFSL
Summary of the method: (§1)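 Anterior pituitaries from diestrus CD rats (200-250 g) were dissociated enzymatically (collagenase, hyaluronidase, then Viokase). Cells were cultured 4 days at 1.67 × 10^5 cells/mL in DME with 10% horse serum and 2.5% fetal calf serum, then washed serum-free. Duplicate cultures received LH-RH (2-5 × 10^-10 M) with a single analogue concentration in serum-free DME for 4 h at 37 °C. LH in the medium was measured by RIA and reported as % inhibition of LH-RH-stimulated release.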

Rattus norvegicus [2] = assay: Antiovulatory activity in CD rat assessed as blockade of ovulation at 1 mg, sc administered as six doses at 1200, 1230, 1300, 1350, 1400 and 1450 hrs during proestrus stage measured during estrus stage by dissecting microscopic analysis; type: functional
Summary of the method: (§2)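 Cycling Charles River CD rats were given six subcutaneous injections of analogue in 0.1 mL propylene glycol on the afternoon of proestrus, and controls received vehicle alone. Rats were killed the next morning (estrus). Ovulating animals were scored and ova in the oviducts were counted under a dissecting microscope.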

Rattus norvegicus [3] = assay: Antiovulatory activity in sc dosed CD rat assessed as blockade of ovulation administered as six doses at 1200, 1230, 1300, 1350, 1400 and 1450 hrs during proestrus stage measured during estrus stage by dissecting microscopic analysis; type: functional; summary of the method: as §2
[4] = molecular target: T1, Gonadotropin-releasing hormone receptor (Rattus norvegicus); assay: In vitro antagonist activity at GNRHR in CD rat anterior pituitary gland assessed as inhibition of LH-RH-stimulated LH release at compound to LH-RH molar ratio of 200 after 4 hrs by radioimmunoassay; details: concentration not given here; summary of the method: as §1
[5] = molecular target: T1, Gonadotropin-releasing hormone receptor (Rattus norvegicus); assay: In vitro antagonist activity at GNRHR in CD rat anterior pituitary gland assessed as ratio of molar concentration of compound to LH-RH for inhibition of LH-RH-stimulated LH release after 4 hrs by radioimmunoassay
Summary of the method: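 Monolayers were cultured 4 days from dissociated anterior pituitary cells of diestrus CD rats. They were exposed in duplicate to LH-RH (2-5 × 10^-10 M) plus multiple analogue concentrations in serum-free DME for 4 h at 37 °C. LH in the medium was measured by radioimmunoassay. The ED50 molar ratio is the analogue:LH-RH molar ratio giving 50% inhibition of LH-RH-stimulated LH release.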

inhibition [1] [%]	inhibition [4]	ED50 [5] [molar ratio]	Compound	inhibition (INH) (Rattus norvegicus [2]) [%]	ED50 (Rattus norvegicus [3]) [mg]
70	–	–	CC[C@H](C)[C@H](NC(=O)OCc1ccccc1)C(=O)N[C@@H](Cc1c[nH]c2ccccc12)C(=O)N[C@@H](CO)C(=O)N[C@@H](Cc1ccc(O)cc1)C(=O)NCC(=O)N[C@@H](CC(C)C)C(=O)N[C@@H](CCCNC(=N)N)C(=O)N1CCC[C@H]1C(=O)NCC(N)=O.Cl (HELM PEPTIDE1{[O=C(OCc1ccccc1)[*:2]].I.W.S.Y.G.L.R.P.G.[am]}$$$$V2.0)	20	>1
0	–	–	CC(C)C[C@H](NC(=O)CNC(=O)[C@H](Cc1ccc(O)cc1)NC(=O)[C@H](CO)NC(=O)[C@H](Cc1c[nH]c2ccccc12)NC(=O)[C@H](CCC(N)=O)NC=O)C(=O)N[C@@H](CCCNC(=N)N)C(=O)N1CCC[C@H]1C(=O)NCC(N)=O (HELM PEPTIDE1{[O=C[*:2]].Q.W.S.Y.G.L.R.P.G.[am]}$$$$V2.0)	–	–
–	87%	8	CC(C)C[C@H](NC(=O)[C@@H](Cc1c[nH]c2ccccc12)NC(=O)[C@H](Cc1ccc(O)cc1)NC(=O)[C@H](CO)NC(=O)[C@H](Cc1c[nH]c2ccccc12)NC(=O)[C@H](CCC(N)=O)NC(=O)OCc1ccccc1)C(=O)N[C@@H](CCCNC(=N)N)C(=O)N1CCC[C@H]1C(=O)NCC(N)=O.Cl	0	>1
95	–	750	CC(C)C[C@H](NC(=O)CNC(=O)[C@H](Cc1ccc(O)cc1)NC(=O)[C@H](CO)NC(=O)[C@H](Cc1c[nH]c2ccccc12)NC(=O)[C@H](CC(C)C)NC(=O)OCc1ccccc1)C(=O)N[C@@H](CCCNC(=N)N)C(=O)N1CCC[C@H]1C(=O)NCC(N)=O.Cl (HELM PEPTIDE1{[O=C(OCc1ccccc1)[*:2]].L.W.S.Y.G.L.R.P.G.[am]}$$$$V2.0)	40	>3
–	83%	–	CC(C)C[C@H](NC(=O)[C@@H](Cc1ccc(O)cc1)NC(=O)[C@H](Cc1ccc(O)cc1)NC(=O)[C@H](CO)NC(=O)[C@H](Cc1c[nH]c2ccccc12)NC(=O)[C@@H](Cc1ccccc1)NC(=O)OCc1ccccc1)C(=O)N[C@@H](CCCNC(=N)N)C(=O)N1CCC[C@H]1C(=O)NCC(N)=O.Cl	0	>1
–	68%	–	CC(C)C[C@H](NC(=O)[C@@H](CO)NC(=O)[C@H](Cc1ccc(O)cc1)NC(=O)[C@H](CO)NC(=O)[C@H](Cc1c[nH]c2ccccc12)NC(=O)[C@H](COCc1ccccc1)NC(=O)OC(C)(C)C)C(=O)N[C@@H](CCCNC(=N)N)C(=O)N1CCC[C@H]1C(=O)NCC(N)=O.Cl	0	>1
51	–	–	CC(C)C[C@H](NC(=O)CNC(=O)[C@H](Cc1ccc(O)cc1)NC(=O)[C@H](CO)NC(=O)[C@H](Cc1c[nH]c2ccccc12)NC(=O)Cc1ccccc1)C(=O)N[C@@H](CCCNC(=N)N)C(=O)N1CCC[C@H]1C(=O)NCC(N)=O (HELM PEPTIDE1{[O=C(Cc1ccccc1)[*:2]].W.S.Y.G.L.R.P.G.[am]}$$$$V2.0)	–	–
–	–	–	CC(C)C[C@H](NC(=O)[C@@H](Cc1ccccc1)NC(=O)[C@H](Cc1ccc(O)cc1)NC(=O)[C@H](CO)NC(=O)[C@H](Cc1c[nH]c2ccccc12)NC(=O)[C@H](CCC(N)=O)NC(=O)OCc1ccccc1)C(=O)N[C@@H](CCCNC(=N)N)C(=O)N1CCC[C@H]1C(=O)NCC(N)=O.Cl	–	>1
16	–	–	CC(C)C[C@H](NC(=O)CNC(=O)[C@H](Cc1ccc(O)cc1)NC(=O)[C@H](CO)NC(=O)[C@H](Cc1c[nH]c2ccccc12)NC(=O)[C@H](Cc1ccc(O)cc1)NC(=O)OCc1ccccc1)C(=O)N[C@@H](CCCNC(=N)N)C(=O)N1CCC[C@H]1C(=O)NCC(N)=O (HELM PEPTIDE1{[O=C(OCc1ccccc1)[*:2]].Y.W.S.Y.G.L.R.P.G.[am]}$$$$V2.0)	–	–
–	50%	–	CC(=O)O.CCNC(=O)[C@@H]1CCCN1C(=O)[C@H](CCCNC(=N)N)NC(=O)[C@H](CC(C)C)NC(=O)[C@@H](CO)NC(=O)[C@H](Cc1ccc(O)cc1)NC(=O)[C@H](CO)NC(=O)[C@H](Cc1c[nH]c2ccccc12)NC(=O)[C@H](CCC(N)=O)NC(=O)OCc1ccccc1	0	>1
15	–	–	CC(C)C[C@H](NC(=O)CNC(=O)[C@H](Cc1ccc(O)cc1)NC(=O)[C@H](CO)NC(=O)[C@H](Cc1c[nH]c2ccccc12)NC(=O)[C@H](CCC(N)=O)NC(=O)OC(C)(C)C)C(=O)N[C@@H](CCCNC(=N)N)C(=O)N1CCC[C@H]1C(=O)NCC(N)=O (HELM PEPTIDE1{[CC(C)(C)OC(=O)[*:2]].Q.W.S.Y.G.L.R.P.G.[am]}$$$$V2.0)	–	–
48	–	–	CC(C)C[C@H](NC(=O)CNC(=O)[C@H](Cc1ccc(O)cc1)NC(=O)[C@H](CO)NC(=O)[C@H](Cc1c[nH]c2ccccc12)NC(=O)[C@@H](NC(=O)OCc1ccccc1)C(C)C)C(=O)N[C@@H](CCCNC(=N)N)C(=O)N1CCC[C@H]1C(=O)NCC(N)=O (HELM PEPTIDE1{[O=C(OCc1ccccc1)[*:2]].V.W.S.Y.G.L.R.P.G.[am]}$$$$V2.0)	–	–
–	83% and 93%	22	CC(C)C[C@H](NC(=O)[C@@H](Cc1ccccc1)NC(=O)[C@H](Cc1ccc(O)cc1)NC(=O)[C@H](CO)NC(=O)[C@H](Cc1c[nH]c2ccccc12)NC(=O)[C@H](CCC(N)=O)NC(=O)OCc1ccccc1)C(=O)N[C@@H](CCCNC(=N)N)C(=O)N1CCC[C@H]1C(=O)NCC(N)=O	–	–
40	–	–	CCNC(=O)CNC(=O)[C@@H]1CCCN1C(=O)[C@H](CCCNC(=N)N)NC(=O)[C@H](CC(C)C)NC(=O)CNC(=O)[C@H](Cc1ccc(O)cc1)NC(=O)[C@H](CO)NC(=O)[C@H](Cc1c[nH]c2ccccc12)NC(=O)[C@H](CCC(N)=O)NC(=O)OCc1ccccc1 (HELM PEPTIDE1{[O=C(OCc1ccccc1)[*:2]].Q.W.S.Y.G.L.R.P.G.[CCN[*:1]]}$$$$V2.0)	–	–
81	–	–	CCNC(=O)[C@@H]1CCCN1C(=O)[C@H](CCCNC(=N)N)NC(=O)[C@H](CC(C)C)NC(=O)CNC(=O)[C@H](Cc1ccc(O)cc1)NC(=O)[C@H](CO)NC(=O)[C@H](Cc1c[nH]c2ccccc12)NC(=O)[C@H](CC(C)C)NC(=O)OCc1ccccc1.Cl	20	>1
–	–	–	CC(=O)O.CC(C)C[C@H](NC(=O)[C@@H](Cc1ccccc1)NC(=O)[C@H](Cc1ccc(O)cc1)NC(=O)[C@H](CO)NC(=O)[C@H](Cc1c[nH]c2ccccc12)NC(=O)[C@H](CCC(N)=O)NC(=O)OCc1ccccc1)C(=O)N[C@@H](CCCNC(=N)N)C(=O)N1CCC[C@H]1C(=O)NCC(N)=O	20	>3
–	75%	–	CC(=O)O.CCNC(=O)[C@@H]1CCCN1C(=O)[C@H](CCCNC(=N)N)NC(=O)[C@H](CC(C)C)NC(=O)[C@@H](Cc1ccc(OC)cc1)NC(=O)[C@H](Cc1ccc(O)cc1)NC(=O)[C@H](CO)NC(=O)[C@H](Cc1c[nH]c2ccccc12)NC(=O)[C@H](COCc1ccccc1)NS(C)(=O)=O	0	>1
–	–	–	CCNC(=O)[C@@H]1CCCN1C(=O)[C@H](CCCNC(=N)N)NC(=O)[C@H](CC(C)C)NC(=O)[C@H](NC(=O)[C@H](Cc1ccc(O)cc1)NC(=O)[C@H](CO)NC(=O)[C@H](Cc1c[nH]c2ccccc12)NC(=O)[C@H](CCC(N)=O)NC(=O)OCc1ccccc1)[C@@H](O)c1ccccc1.Cl	100	0.4
100	–	–	CCNC(=O)[C@@H]1CCCN1C(=O)[C@H](CCCNC(=N)N)NC(=O)[C@H](CC(C)C)NC(=O)[C@@H](C)NC(=O)[C@H](Cc1ccc(O)cc1)NC(=O)[C@H](CO)NC(=O)[C@H](Cc1c[nH]c2ccccc12)NC(=O)[C@H](CCC(N)=O)NC(=O)OCc1ccccc1.Cl	20	>3
19	–	–	CC(C)C[C@H](NC(=O)CNC(=O)[C@H](Cc1ccc(O)cc1)NC(=O)[C@H](CO)NC(=O)[C@H](Cc1c[nH]c2ccccc12)NC(=O)NC1CCCCC1)C(=O)N[C@@H](CCCNC(=N)N)C(=O)N1CCC[C@H]1C(=O)NCC(N)=O ({NHcHex-CO}-WSYGLRPG-NH2)	–	–
35	–	–	CC(C)C[C@H](NC(=O)CNC(=O)[C@H](Cc1ccc(O)cc1)NC(=O)[C@H](CO)NC(=O)[C@H](Cc1c[nH]c2ccccc12)NC(=O)[C@H](CC(N)=O)NC(=O)OCc1ccccc1)C(=O)N[C@@H](CCCNC(=N)N)C(=O)N1CCC[C@H]1C(=O)NCC(N)=O (HELM PEPTIDE1{[O=C(OCc1ccccc1)[*:2]].N.W.S.Y.G.L.R.P.G.[am]}$$$$V2.0)	–	–
